# The source made the active and inactive calls. The calls are words filed in the database; no cut-off is given here.
# Key:
# Plasmodium berghei [1] = test: Antiplasmodial activity against Plasmodium berghei ANKA infected in mice (Mus musculus) assessed as mice (Mus musculus) survival at 50 mg/kg, intraperitoneal for 5 consecutive days measured on day 14 post parasitic infection; type: functional, organism-based; parameters: dose 50 mg/kg
# Method in brief: (§1)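 P. berghei GFP ANKA acute mouse model. Drug was given intraperitoneally once daily for 5 consecutive days, alongside vehicle-treated infected controls. Mice were watched for clinical and adverse signs and euthanized for welfare if signs became very severe. Surviving animals were counted per group on days 7, 11, 14 and 25, and mean survival time was calculated.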
# Plasmodium falciparum [2] = test: Antiplasmodial activity against Plasmodium falciparum Ghana by micro dilution assay; type: functional, organism-based
# Method in brief: (§2)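 Intraerythrocytic P. falciparum, strains GHA and K1, in a microdilution assay; tested in duplicate.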
# Plasmodium berghei [3] = test: Antiplasmodial activity against Plasmodium berghei ANKA infected in mice (Mus musculus) assessed as mice (Mus musculus) survival at 50 mg/kg, intraperitoneal for 5 consecutive days measured on day 25 post parasitic infection; type: functional, organism-based; parameters: dose 50 mg/kg
# Method in brief: (§3)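 P. berghei (GFP ANKA strain) acute mouse model; intraperitoneal dosing for 5 consecutive days (test compounds 50 mg/kg, chloroquine reference 10 mg/kg). Parasitaemia measured by flow cytometry (10 μL blood in 2000 μL PBS) on days 4, 7 and 14 in survivors, expressed as % reduction versus vehicle-treated infected controls. Survivors counted on days 7, 11, 14 and 25; mean survival time calculated.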
# Plasmodium berghei [4] = test: Antiplasmodial activity against Plasmodium berghei ANKA infected in mice (Mus musculus) assessed as mice (Mus musculus) survival at 50 mg/kg, intraperitoneal for 5 consecutive days measured on day 11 post parasitic infection; type: functional, organism-based; parameters: dose 50 mg/kg; method in brief: as §1
# Plasmodium falciparum [5] = test: Antiplasmodial activity against Plasmodium falciparum K1 by micro dilution assay; type: functional, organism-based; method in brief: as §2
# Plasmodium berghei [6] = test: Antiplasmodial activity against Plasmodium berghei ANKA infected in mice (Mus musculus) assessed as mean survival time at 50 mg/kg, intraperitoneal for 5 consecutive days; type: functional; method in brief: as §3
# Plasmodium berghei [7] = test: Antiplasmodial activity against Plasmodium berghei ANKA infected in mice (Mus musculus) assessed as suppression of parasitaemia at 50 mg/kg, intraperitoneal for 5 consecutive days measured on day 4 post parasitic infection; type: functional; details: ip, 96 h; method in brief: as §3
# Plasmodium berghei [8] = test: Antiplasmodial activity against Plasmodium berghei ANKA infected in mice (Mus musculus) assessed as suppression of parasitaemia at 50 mg/kg, intraperitoneal for 5 consecutive days measured on day 14 post parasitic infection; type: functional; details: ip, 336 h; method in brief: as §3
# Plasmodium falciparum [9] = test: Ratio of fosmidomycin IC50 to compound IC50 for Plasmodium falciparum K1; type: functional
# Plasmodium berghei [10] = test: Antiplasmodial activity against Plasmodium berghei ANKA infected in mice (Mus musculus) assessed as suppression of parasitaemia at 50 mg/kg, intraperitoneal for 5 consecutive days measured on day 7 post parasitic infection; type: functional; details: ip, 168 h; method in brief: as §3
# [11] = Dissociation constant, pKa by NMR titration assay; type: physicochemical
# Method in brief: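 The ³¹P NMR chemical shift was recorded across a range of pH values and plotted against pH. Each pKa was taken as the pH at the inflection point of the titration curve, with the second pKa the value of interest.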
# Plasmodium berghei [12] = test: Antiplasmodial activity against Plasmodium berghei ANKA infected in mice (Mus musculus) assessed as mice (Mus musculus) survival at 50 mg/kg, intraperitoneal for 5 consecutive days measured on day 7 post parasitic infection; type: functional, organism-based; parameters: dose 50 mg/kg; method in brief: as §3
# Plasmodium berghei [13] = test: Antiplasmodial activity against Plasmodium berghei ANKA infected in mice (Mus musculus) assessed as mice (Mus musculus) survival at 10 mg/kg, intraperitoneal for 5 consecutive days measured on day 11 post parasitic infection; type: functional, organism-based; parameters: dose 10 mg/kg; method in brief: as §1
# Plasmodium berghei [14] = test: Antiplasmodial activity against Plasmodium berghei ANKA infected in mice (Mus musculus) assessed as suppression of parasitaemia at 10 mg/kg, intraperitoneal for 5 consecutive days measured on day 4 post parasitic infection; details: ip, 96 h, read-out: INH
# Plasmodium berghei [15] = test: Antiplasmodial activity against Plasmodium berghei ANKA infected in mice (Mus musculus) assessed as mice (Mus musculus) survival at 10 mg/kg, intraperitoneal for 5 consecutive days measured on day 14 post parasitic infection; type: functional, organism-based; parameters: dose 10 mg/kg; method in brief: as §1
# Plasmodium berghei [16] = test: Antiplasmodial activity against Plasmodium berghei ANKA infected in mice (Mus musculus) assessed as mean survival time at 10 mg/kg, intraperitoneal for 5 consecutive days; type: functional; method in brief: as §3
# Plasmodium berghei [17] = test: Antiplasmodial activity against Plasmodium berghei ANKA infected in mice (Mus musculus) assessed as mice (Mus musculus) survival at 10 mg/kg, intraperitoneal for 5 consecutive days measured on day 7 post parasitic infection; type: functional, organism-based; parameters: dose 10 mg/kg; method in brief: as §1
Compound,Activity (Plasmodium berghei [1]),IC50 (Plasmodium falciparum [2]),Activity (Plasmodium berghei [3]),Activity (Plasmodium berghei [4]),IC50 (Plasmodium falciparum [5]),MST (Plasmodium berghei [6]),inhibition in vivo at 50 mg/kg (Plasmodium berghei [7]),inhibition in vivo at 50 mg/kg (Plasmodium berghei [8]),Ratio IC50 (Plasmodium falciparum [9]),inhibition in vivo at 50 mg/kg (Plasmodium berghei [10]),pKa [11],Activity (Plasmodium berghei [12]),Activity (Plasmodium berghei [13]),inhibition in vivo at 10 mg/kg (Plasmodium berghei [14]),Activity (Plasmodium berghei [15]),MST (Plasmodium berghei [16]),Activity (Plasmodium berghei [17])
O=CN(O)CCC(c1ccc(Cl)c(Cl)c1)P(=O)(O)O (stereo not drawn),inactive,0.6 µM,inactive,inactive,0.16 µM,7 days,46%,–,–,–,–,–,–,–,–,–,–
CN(O)C(=O)CCC(F)P(=O)(O)O.N.N (racemic),–,0.73 µM,inactive,–,0.31 µM,11.7 days,85%,41%,5,42%,–,–,–,–,–,–,–
CC(=O)N(O)CCC(Cl)P(=O)(O)O.N.N (racemic),–,0.82 µM,–,–,0.3 µM,–,–,–,5,–,≤ 6,–,–,–,–,–,–
CC(=O)N(O)CCC(F)P(=O)(O)O.N.N (racemic),–,0.7 µM,inactive,–,0.29 µM,15.8 days,88%,32%,5,62%,≤ 6,Active,–,–,–,–,–
CCN(CC)CCCC(C)Nc1ccnc2cc(Cl)ccc12 (stereo not drawn) [CHLOROQUINE],–,–,–,–,–,–,–,–,–,–,–,–,Active,100%,Active,20.7 days,Active
O=CN(O)CCCP(=O)(O)O [FOSMIDOMYCIN],–,–,–,–,1.73 µM,11.5 days,82%,–,–,–,–,Active,–,–,–,–,–
CC(=O)N(O)CCCP(=O)(O)O [FR-900098],–,–,–,–,0.42 µM,10.8 days,93%,–,–,–,7.35,Active,–,–,–,–,–

# — ChEMBL document CHEMBL1155443, “Synthesis and evaluation of alpha-halogenated analogues of 3-(acetylhydroxyamino)propylphosphonic acid (FR900098) as antimalarials” (J Med Chem, 2010)
